OX1R antag-1: OX1R (HCRTR1) antagonists, primary screen, fluorescence, CHO/OX1R cells, Fluo-8 calcium, orexin A. Fluo-8 calcium fluorescence. Orexin/Hypocretin receptor type 1 (Homo sapiens), O43613. inhibition, % at 5 µM. 330,000 compounds, 0.43% hits. AID 434989, 2010;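 active means inhibition above its plate's threshold, mean inhibition of all tested compounds on the plate plus 3 SD, cut at about 37% in these data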;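 further: 0% = orexin A challenge wells and 100% = SB-334867-A antagonist wells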
Target sequence (O43613 whole entry, looked up): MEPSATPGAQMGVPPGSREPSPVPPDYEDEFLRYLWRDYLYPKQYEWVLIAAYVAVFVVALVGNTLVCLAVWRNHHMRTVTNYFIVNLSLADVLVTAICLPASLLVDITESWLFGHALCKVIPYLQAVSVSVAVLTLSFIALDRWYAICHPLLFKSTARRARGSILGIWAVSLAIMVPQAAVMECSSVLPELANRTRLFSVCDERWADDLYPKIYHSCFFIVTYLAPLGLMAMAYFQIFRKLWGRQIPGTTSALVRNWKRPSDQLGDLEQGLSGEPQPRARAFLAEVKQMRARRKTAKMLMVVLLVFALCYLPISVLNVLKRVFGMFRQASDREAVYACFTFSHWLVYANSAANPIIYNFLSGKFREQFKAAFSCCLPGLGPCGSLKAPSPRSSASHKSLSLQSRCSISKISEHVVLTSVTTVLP
OX1R antag-2: antagonists of human orexin 1 receptor (OX1R) | 330,000 compounds, 1.8% hits | OX1R-expressing cells, FRET antagonist read-out | AID 485270, 2010 | inhibition, % at 6.6 µM; in the data active means inhibition mostly above about 38%, no sharp cut-off; inactive means mostly below about 40%;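 further: 0% = agonist challenge alone and 100% = reference antagonist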
CHO parental Ca: ATP-evoked calcium signal inhibitors, parental CHO, primary screen, counter-screen for OX1R antagonist project, cell-based, fluorescence, Fluo-8 calcium dye; inhibition, % at 5.6 µM; AID 463079, 2010; 330,000 compounds, 0.63% hits; parental CHO-K1, ATP-induced calcium, Fluo-8 fluorescence;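 active means inhibition above that plate's mean sample inhibition plus 3 SD, cut at about 26% in these data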;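 further: 0% = ATP-challenged DMSO wells and 100% = DMSO wells without ATP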
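Assay system – parental CHO cells · Reagent – ATP stimulus · Detection – intracellular calcium via Fluo-8 no-wash fluorescent dye · Evaluation – percent inhibition of ATP-evoked calcium rise, normalized to controls · Controls – ATP wells versus no-ATP DMSO wells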
TAAR1 ag: human TAAR1 agonists, primary screen, Fluo-8 calcium fluorescence, CHO RD-HGA16 cells; Trace amine-associated receptor 1 (Homo sapiens), Q96RJ0; vehicle wells 0%, saturating PEA agonist 100%; activation, % at 3 µM; 360,000 compounds, 0.99% hits; AID 624467, 2012;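 active means activation above the mean activation of all test compounds in the run plus 3 SD, cut at about 38% in these data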
Target sequence (Q96RJ0 whole entry, looked up): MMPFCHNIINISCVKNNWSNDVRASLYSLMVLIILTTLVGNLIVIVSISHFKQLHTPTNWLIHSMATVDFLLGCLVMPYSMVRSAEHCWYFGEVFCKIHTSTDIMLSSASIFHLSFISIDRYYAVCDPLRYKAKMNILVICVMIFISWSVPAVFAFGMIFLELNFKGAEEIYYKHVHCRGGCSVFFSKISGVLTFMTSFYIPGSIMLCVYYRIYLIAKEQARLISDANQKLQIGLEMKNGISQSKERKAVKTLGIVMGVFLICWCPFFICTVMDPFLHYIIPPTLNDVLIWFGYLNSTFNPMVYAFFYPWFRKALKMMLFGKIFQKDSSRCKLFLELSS
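System: CHO-derived RD-HGA16 cells with stable Gα16 and human TAAR1. Times: 17-24 h plating, Fluo-8 75 min 37 °C, 30 min RT. Measured by: calcium-sensitive Fluo-8 signal, excitation 470-495, emission 515-575 nm. Read-out basis: % activation relative to PEA EC100 response. Control set: DMSO and PEA EC100. Repeats: no replicates (n 1).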
TAAR1 antagonist: human TAAR1 antagonists, primary screen, Fluo-8 calcium fluorescence, CHO RD-HGA16 cells; Trace amine-associated receptor 1 (Homo sapiens), Q96RJ0; antagonist; inhibition, % at 3 µM; 360,000 compounds, 1.5% hits; AID 624466, 2012;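 active means inhibition above a per-plate cutoff, the mean inhibition of test compounds on that plate plus 3 SD, cut at about 49% in these data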;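 further: 0% = DMSO plus EC80 beta-PEA response and 100% = DMSO alone without agonist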
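Test system: CHO RD-HGA16 cells bearing hTAAR1 | Reagent: β-PEA, EC80 | Compound dosing: 3 µM, single point | Schedule: Dye loading 75 min at 37 °C, then 30 min room temperature | Signal: Calcium fluorescence with Fluo-8 | Evaluation: Percent inhibition of PEA-evoked calcium signal, max/basal emission ratio | Control set: DMSO-only wells and EC80 β-PEA-stimulated wells | Repeats: Singlicate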
TAAR1 ag confirm: human TAAR1 agonists, retest of hits, confirmation, Fluo-8 calcium fluorescence, CHO RD-HGA16 cells; shares compounds with TAAR1 ag; scaled: DMSO 0%, maximal phenethylamine 100%; activation, % at 3 µM; 2,400 compounds, 82% hits; AID 651783, 2012;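 active means activation above a cutoff set at the run's mean compound activation plus 3 SD, cut at about 39% in these data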
Ga16 ag counter: nonselective calcium mobilization agonists, CHO-Ga16 cells, counter-screen for hTAAR1 agonist project, cell-based, fluorescence, CHO-Ga16 parental line | Fluo-8 calcium fluorescence; normalized to maximal ATP response, DMSO zero | 2,400 compounds, 50% hits | shares compounds with TAAR1 ag | activation, % at 3 µM;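 active means activation above the run cutoff, the mean activation over all tested wells plus 3 SD, cut at about 12% in these data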;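 further: 0% = DMSO wells and 100% = maximal ATP response on the peak over basal ratio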
TAAR1 desensitize: TAAR1 desensitization by agonist hits, confirmation, counter-screen for TAAR1 agonist project, cell-based, fluorescence, tachyphylaxis. 2,400 compounds, 46% hits. inhibition, % at 3 µM. shares compounds with TAAR1 ag. CHO RD-HGA16 hTAAR1, Fluo-8 calcium, beta-PEA response inhibition;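 active means inhibition above the run cutoff, the mean inhibition of all test compounds plus 3 SD, cut at about 49% in these data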;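 further: beta-PEA stimulus applied at its EC80; loss of beta-PEA calcium signal after compound pretreatment read as receptor desensitization; 0% = DMSO with beta-PEA at EC80 and 100% = DMSO alone without agonist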
Ga16 nonsel ant: inhibition of ATP-evoked calcium response in CHO-Ga16 cells, counter-screen for TAAR1 agonist project, cell-based, fluorescence | 2,400 compounds, 39% hits | shares compounds with TAAR1 ag | inhibition, % at 3 µM | CHO-Ga16 ATP-induced calcium, Fluo-8 fluorescence | AID 651952, 2012;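 active means inhibition above the plate's mean compound inhibition plus 3 SD, computed per plate, cut at about 22% in these data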;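 further: 0% = EC80 ATP with DMSO and 100% = DMSO wells without ATP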
Numbers without * were called inactive; x = no result given. Only some compounds are listed: those with a hit (about 3.9% of all), similar ones and a draw of the others.

SMILES	OX1R antag-1	OX1R antag-2	CHO parental Ca	TAAR1 ag	TAAR1 antagonist	TAAR1 ag confirm	Ga16 ag counter	TAAR1 desensitize	Ga16 nonsel ant
COc1cccc(Nc2nc(C(C)N)cs2)n1 (stereo unspecified)	x	x	x	85*	77*	94*	1	79*	6
COCCNC(=O)C1(C)CCCN(C(=O)c2cc(OC)c(OC)c(OC)c2)C1 (stereo unspecified)	x	x	x	0	1	x	x	x	x
CSc1nc(COC(=O)NC(C)C)c(COC(=O)NC(C)C)n1Cc1ccccc1	x	x	x	1	-16	x	x	x	x
CCOc1ccc(/C=N/NC(=O)c2nnn(-c3nonc3N)c2-c2ccc(OCC)cc2)cc1	-22	13	-20	66*	-15	57*	26*	9	14
COc1ccc(NC(=O)CSc2ccccc2)cc1S(=O)(=O)N1CCOCC1	-16	24	-8	3	-2	x	x	x	x
Cc1ccc(C(C)(C)C)cc1S(=O)(=O)Nc1ncnc2sccc12	6	6	-27	4	-8	x	x	x	x
CC1CCN(C(=O)Cn2nnc(-c3ccc(N)cc3)n2)CC1	-18	6	-4	0	1	x	x	x	x
O=C(CCCOc1ccccc1)NCCc1ccccc1	14	7	-6	x	x	x	2	x	7
Cc1cc(C(=O)CN2C(=O)C(=O)N(C3CCCC3)C2=O)c(C)n1CCc1ccc(F)cc1	-27	8	-21	72*	13	82*	2	54*	15
O=C1C=C(NCCN2CCOCC2)CC(c2ccccc2)C1 (stereo unspecified)	-22	12	-16	12	-20	x	x	x	x
Cc1cc(C(=O)COC(=O)c2ccc(NC(=O)CC#N)cc2)c(C)n1CCc1ccc(F)cc1	17	10	11	55*	46	82*	6	77*	30*
CC(=O)c1c(C)[nH]c(C(=O)OCc2nnc(-c3ccc([N+](=O)[O-])cc3)o2)c1C	10	15	11	48*	20	5	7	18	14
O=C(Nc1cccnc1)c1cc(Br)c(Br)s1	-23	32	-1	91*	48	75*	59*	50*	23*
O=C(CNC(=O)c1ccccc1Cl)N/N=C/C=C/c1ccccc1	-3	8	5	x	x	x	3	x	9
Cc1cc(OCC(=O)NNC(=S)NC(=O)c2ccc(Br)o2)ccc1Cl	x	x	x	121*	66*	98*	73*	75*	56*
O=C(Nc1ccccc1-c1nnn(CC(=O)N2CCOCC2)n1)c1ccccc1F	-5	26	-8	7	7	x	x	x	x
Cc1ccc(S(=O)(=O)N2CCN(C(=O)COC(=O)c3cnc(C)cn3)CC2)c(C)c1	-25	23	-10	-1	-30	x	x	x	x
CCCCCNC(=O)C1C(=O)Nc2ccccc2C(=O)N1c1ccc(OC)cc1 (stereo unspecified)	x	x	x	2	-10	x	x	x	x
CN(Cc1ccccc1)C(=O)CCn1c(=O)c2cccn2c2cccnc21	-7	6	-13	7	-16	x	x	x	x
Cc1ccc(C)c(C(O)c2ncc(-c3cccc(C(F)(F)F)c3)[nH]2)c1 (stereo unspecified)	x	x	x	66*	66*	58*	45*	34	33*
Cc1nn2c(-c3cccc(NC(=O)c4ccco4)c3)nnc2c2ccccc12	-24	34	-27	13	26	x	x	x	x
O=C(CCCOC(=O)c1ccc(O)cc1O)c1ccc(Br)cc1	x	x	x	1	30	x	x	x	x
Cc1cc(C(=O)CSc2ccc(F)cc2)cc(C)c1O	-37	13	-14	3	30	x	x	x	x
COc1cc(CN2CCNC(=O)C2CC(=O)N2CCc3ccccc3C2)cc(OC)c1 (stereo unspecified)	-11	13	-20	66*	-4	68*	1	15	1
CCOc1cccc(-c2c(C(=O)N/N=C/c3cccs3)nnn2-c2nonc2N)c1	-8	8	-12	110*	21	91*	55*	38	21
SMILES	OX1R antag-1	OX1R antag-2	CHO parental Ca	TAAR1 ag	TAAR1 antagonist	TAAR1 ag confirm	Ga16 ag counter	TAAR1 desensitize	Ga16 nonsel ant
Cc1ccc(F)cc1C(=O)N1CCCCC1c1cc(C(=O)Nc2cccc(C#N)c2)no1 (stereo unspecified)	x	x	x	11	18	x	x	x	x
O=S(=O)(Cc1ccccc1)NCCc1cccc(Cl)c1	x	x	x	44*	-6	77*	1	36	1
CC(C)=CCC12Oc3cc(O)ccc3C1(O)Oc1cc(O)c([C@H]3C=C(C)CC(c4ccc(O)cc4O)[C@H]3C(=O)c3ccc(O)cc3O)c(O)c1C2=O (stereo partly specified)	8	7	2	x	x	x	x	x	x
CN(N=Cc1ccccc1O)C(=O)c1ccccc1N	x	x	x	1	-4	x	x	x	x
O=C(c1cn(-c2ccccc2)nc1-c1cccs1)N1CCOCC1	-10	7	-6	5	10	x	x	x	x
CCOC(=O)C(NCCc1ccccc1F)(NC(C)=O)C(F)(F)F (stereo unspecified)	-3	23	-14	72*	51*	101*	1	88*	0
O=C(NCCc1ccccc1)c1cc2ncc(Br)cn2n1	-11	21	-3	48*	1	57*	1	22	12
N#CC(C#N)=C1C=C2C=C(N3CCOCC3)CCC2CC1 (stereo unspecified)	x	x	x	682*	109*	726*	880*	106*	103*
O=c1nccc(N/N=C/c2ccccc2)[nH]1	x	x	x	34	0	x	x	x	x
CCOc1ccc(NS(=O)(=O)c2ccc(C(=O)NCC3(N(C)C)CCCCC3)cc2)cc1	20	2	55*	66*	46	37	11	24	27*
N#CCC(=O)N/N=C/c1cc([N+](=O)[O-])ccc1N1CCCC1	-6	21	10	0	-11	x	x	x	x
COC(=O)c1cc2c(c3c4cc(F)ccc4n(S(=O)(=O)c4ccccc4)c13)C(=O)N(C)C2	x	x	x	0	-6	x	x	x	x
CCCCCCCCN1C(=O)[C@H](CC(=O)NCCCN2CCCC2=O)C[C@@]2(C(=O)OC)CC(C)(C)CC=C12	x	x	x	16	-15	x	x	x	x
Oc1ccc2ccccc2c1/C=N/n1cnnc1	9	11	-6	11	-3	x	x	x	x

Compound activity deposited in PubChem BioAssay by The Scripps Research Institute Molecular Screening Center.
